Test results: ChEMBL document CHEMBL1165950, “Design and synthesis of new potent anticancer pyrazoles with high FLT3 kinase inhibitory selectivity” (Bioorg Med Chem, 2010)

How the values were obtained:
Type in all cases: functional
HCT-116 = assay: Cytotoxicity against human HCT116 cells assessed as cell growth at 10 uM; conditions: read-out: Activity
Summary of the method: (§1)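 Single-dose NCI-60 screen at 10 µM. Cells were grown in RPMI 1640 with 5% FBS and 2 mM L-glutamine, then treated for 48 h at 37 °C. Protein was measured by SRB staining with absorbance at 515 nm. Percentage growth was recorded, and inhibition percentage was calculated as 100 minus growth percentage.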

K562 [1] = assay: Cytotoxicity against human K562 cells assessed as cell growth at 10 uM after 48 hrs by sulforhodamine B assay; conditions: K562, 48 h, read-out: Activity
ACHN = assay: Cytotoxicity against human ACHN cells assessed as cell growth at 10 uM; conditions: read-out: Activity; summary of the method: as §1
COLO 205 = assay: Cytotoxicity against human COLO205 cells assessed as cell growth at 100 nM after 48 hrs by sulforhodamine B assay; conditions: COLO 205, 48 h, read-out: Activity
HL-60(TB) [2] = assay: Cytotoxicity against human HL-60(TB) cells assessed as cell growth at 100 nM after 48 hrs by sulforhodamine B assay; conditions: HL-60, 48 h, read-out: Activity
Summary of the method: (§2)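 NCI 60-cell panel. Cells are grown in RPMI 1640 with 5% FBS and 2 mM L-glutamine, seeded at 5000–40,000 cells/well according to doubling time, and preincubated 24 h. Time-zero plates are TCA-fixed. Compound from DMSO stock is given at five 10-fold or 1/2-log concentrations for 48 h at 37 °C, 5% CO2. Suspension cells are fixed with 80% TCA (final 16%) and SRB-stained, with absorbance at 515 nm. Percent growth is derived from Tz, control and test readings.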

U-251 = assay: Cytotoxicity against human U251 cells assessed as cell growth at 100 nM after 48 hrs by sulforhodamine B assay; conditions: U-251, 48 h, read-out: Activity
[3] = Cytotoxicity against human RPMI8266 cells assessed as cell growth at 100 nM after 48 hrs by sulforhodamine B assay; conditions: read-out: Activity
HL-60(TB) [4] = assay: Cytotoxicity against human HL-60(TB) cells assessed as cell growth at 0.01 uM after 48 hrs by sulforhodamine B assay; conditions: HL-60, 48 h, read-out: Activity; summary of the method: as §2
786-0 [5] = assay: Growth inhibition of human 786-0 cells after 48 hrs by sulforhodamine B assay; conditions: 786-0, 48 h; for CC50: read-out: LC50 (the source's name)
Summary of the method: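 NCI five-dose SRB assay in RPMI 1640 with 5% FBS and 2 mM L-glutamine. Cells were preincubated 24 h, then exposed 48 h at 37 °C to five concentrations (10-fold or half-log serial dilutions from DMSO stocks). TCA fixation, SRB staining, and absorbance at 515 nm followed. IC50 was taken where [(Ti−Tz)/(C−Tz)]×100 = 50, with Tz as time-zero cell density.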

MDA-MB-231 = assay: Cytotoxicity against human MDA-MB-231 cells assessed as cell growth at 0.001 uM after 48 hrs by sulforhodamine B assay; conditions: MDA-MB-231, 48 h, read-out: Activity
HOP-62 = assay: Growth inhibition of human HOP62 cells after 48 hrs by sulforhodamine B assay; conditions: HOP-62, 48 h
Summary of the method: (§3)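 NCI 60-cell screen, five-dose mode. Cells grown in RPMI 1640 with 5% FBS and 2 mM L-glutamine and plated at 5000-40,000 cells/well according to doubling time. After 24 h preincubation, a Tz plate was TCA-fixed. Five concentrations (10-fold or 1/2 log dilutions) were applied for 48 h at 37 °C. SRB staining read at 515 nm. IC50 taken from [(Ti-Tz)/(C-Tz)]×100 = 50.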

MOLT-4 = assay: Cytotoxicity against human MOLT4 cells assessed as cell growth at 10 uM; conditions: read-out: Activity
Summary of the method: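 NCI-60 screen: cells grown in RPMI 1640 with 5% FBS and 2 mM L-glutamine, plated at 5000–40,000 cells/well according to doubling time, and preincubated 24 h at 37 °C, 5% CO2. The single 10 µM dose (DMSO stock) was added, then incubated 48 h. Cells were TCA-fixed and stained with 0.4% SRB, read at 515 nm, and growth % calculated against time-zero and control plates.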

PC-3 [6] = assay: Cytotoxicity against human PC3 cells assessed as cell growth at 100 nM after 48 hrs by sulforhodamine B assay; conditions: PC-3, 48 h, read-out: Activity
IGROV-1 = assay: Cytotoxicity against human IGROV1 cells assessed as cell growth at 10 uM; conditions: read-out: Activity; summary of the method: as §1
NCI-H23 = assay: Cytotoxicity against human NCI-H23 cells assessed as cell growth at 10 uM after 48 hrs by sulforhodamine B assay; conditions: NCI-H23, 48 h, read-out: Activity
MDA-MB-435 = assay: Cytotoxicity against human MDA-MB-435 cells assessed as cell growth at 100 nM after 48 hrs by sulforhodamine B assay; conditions: MDA-MB-435, 48 h, read-out: Activity
786-0 [7] = assay: Cytotoxicity against human 786-0 cells assessed as cell growth at 1 uM after 48 hrs by sulforhodamine B assay; conditions: 786-0, 48 h, read-out: Activity
Summary of the method: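 NCI-60 five-dose screen. Cells were grown in RPMI 1640 with 5% FBS and 2 mM L-glutamine, plated at 5000–40,000 cells/well and preincubated for 24 h. Time-zero plates were TCA-fixed. DMSO-solubilized drug was added at five concentrations (10-fold or ½-log serial dilutions) for 48 h at 37 °C, 5% CO2. Cells were TCA-fixed, stained with 0.4% SRB and read at 515 nm. Percent growth used time-zero, control and test absorbances.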

HT-29 = assay: Cytotoxicity against human HT-29 cells assessed as cell growth at 1 uM after 48 hrs by sulforhodamine B assay; conditions: HT-29, 48 h, read-out: Activity
PC-3 [8] = assay: Cytotoxicity against human PC3 cells assessed as cell growth at 0.01 uM after 48 hrs by sulforhodamine B assay; conditions: PC-3, 48 h, read-out: Activity
[9] = Growth inhibition of human Hs 578T cells after 48 hrs by sulforhodamine B assay; conditions: for CC50: read-out: LC50 (the source's name); summary of the method: as §3
K562 [10] = assay: Cytotoxicity against human K562 cells assessed as cell growth at 1 uM after 48 hrs by sulforhodamine B assay; conditions: K562, 48 h, read-out: Activity
K562 [11] = assay: Cytotoxicity against human K562 cells assessed as cell growth at 0.01 uM after 48 hrs by sulforhodamine B assay; conditions: K562, 48 h, read-out: Activity
HOP-92 = assay: Cytotoxicity against human HOP92 cells assessed as cell growth at 100 nM after 48 hrs by sulforhodamine B assay; conditions: HOP-92, 48 h, read-out: Activity
NCI-H322M = assay: Cytotoxicity against human NCI-H322M cells assessed as cell growth at 100 nM after 48 hrs by sulforhodamine B assay; conditions: read-out: Activity
OVCAR-5 [12] = assay: Cytotoxicity against human OVCAR5 cells assessed as cell growth at 1 uM after 48 hrs by sulforhodamine B assay; conditions: OVCAR-5, 48 h, read-out: Activity
OVCAR-5 [13] = assay: Cytotoxicity against human OVCAR5 cells assessed as cell growth at 0.001 uM after 48 hrs by sulforhodamine B assay; conditions: OVCAR-5, 48 h, read-out: Activity

## COc1cc(C)cc(-c2c(-c3ccnc(-c4ccc(N(C)C)cc4)c3)cnn2CC#N)c1
HCT-116
  growth at 10 µM: -32.4%
K562 [1]
  growth at 10 µM: -5%
ACHN
  growth at 10 µM: 22.1%
COLO 205
  growth at 0.1 µM: 7%
HL-60(TB) [2]
  growth at 0.1 µM: -26%
U-251
  growth at 0.1 µM: 6%
[3]
  growth at 0.1 µM: 13%
HL-60(TB) [4]
  growth at 0.01 µM: 52%
786-0 [5]
  GI50: 0.0853 µM
  TGI: > 100 µM
  CC50: > 100 µM
MDA-MB-231
  growth at 0.001 µM: 101%
HOP-62
  GI50: 0.263 µM
  LC50 (50% lethal concentration): > 100 µM
  TGI: > 100 µM
MOLT-4
  growth at 10 µM: 9.77%
PC-3 [6]
  growth at 0.1 µM: 11%
IGROV-1
  growth at 10 µM: 20.1%
NCI-H23
  growth at 10 µM: 17%
MDA-MB-435
  growth at 0.1 µM: -43%
786-0 [7]
  growth at 1 µM: 2%
HT-29
  growth at 1 µM: -51%
PC-3 [8]
  growth at 0.01 µM: 30%
[9]
  GI50: 0.166 µM
  TGI: > 100 µM
  CC50: > 100 µM
K562 [10]
  growth at 1 µM: -5%
K562 [11]
  growth at 0.01 µM: 34%
HOP-92
  growth at 0.1 µM: -3%
NCI-H322M
  growth at 0.1 µM: 20%
OVCAR-5 [12]
  growth at 1 µM: 81%
OVCAR-5 [13]
  growth at 0.001 µM: 90%

## COc1cc(C)cc(-c2c(-c3ccnc(-c4ccc(C(C)=O)cc4)c3)cnn2CC#N)c1
HCT-116
  growth at 10 µM: 23.4%
K562 [1]
  growth at 10 µM: 15%
ACHN
  growth at 10 µM: 70%
COLO 205
  growth at 0.1 µM: 102%
HL-60(TB) [2]
  growth at 0.1 µM: 88%
U-251
  growth at 0.1 µM: 89%
[3]
  growth at 0.1 µM: 88%
HL-60(TB) [4]
  growth at 0.01 µM: 99%
786-0 [5]
  GI50: 3.11 µM
  TGI: > 100 µM
  CC50: > 100 µM
MDA-MB-231
  growth at 0.001 µM: 99%
HOP-62
  GI50: 3.35 µM
  LC50 (50% lethal concentration): > 100 µM
  TGI: > 100 µM
MOLT-4
  growth at 10 µM: 58%
PC-3 [6]
  growth at 0.1 µM: 83%
IGROV-1
  growth at 10 µM: 98.5%
NCI-H23
  growth at 10 µM: 18%
MDA-MB-435
  growth at 0.1 µM: 63%
786-0 [7]
  growth at 1 µM: 10%
HT-29
  growth at 1 µM: 7%
PC-3 [8]
  growth at 0.01 µM: 88%
[9]
  GI50: 1.68 µM
  TGI: 5.68 µM
  CC50: > 100 µM
K562 [10]
  growth at 1 µM: 4%
K562 [11]
  growth at 0.01 µM: 80%
HOP-92
  growth at 0.1 µM: 61%
NCI-H322M
  growth at 0.1 µM: 100%
OVCAR-5 [12]
  growth at 1 µM: 60%
OVCAR-5 [13]
  growth at 0.001 µM: 85%
